High-throughput results deposited in PubChem by several laboratories.
This excerpt belongs to a sample that is enriched for hits.
Lipid droplet: modulators of hepatic lipid droplet formation; AML12 mouse hepatocytes, oleate lipid droplets, BODIPY imaging; inhibition, % at 6.5 µM; AID 1656; 0.4% of 240,000 active;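 active means lipid droplet intensity inhibited by at least 50%, with more than 500 cells counted; inconclusive means wells with under 300 cells, treated as cytotoxic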
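Assay system: AML12 mouse liver cells | Compound dosing: One dose, 6.5 µM compound | Read-out basis: Droplet intensity reduction, % inhibition | Measured by: Fluorescence imaging, 20x objective, two fields per well | Schedule: Overnight treatment with compound plus oleate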
L major viab: inhibitors of Leishmania major promastigote growth. 9% of 200,000 active. Leishmania major promastigotes, resazurin fluorescence viability. inhibition, % at 10 µM; in the data active means inhibition above about 50%;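 further: promastigotes grown with compound for 44 hours at 28 °C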
T cruzi inh: T. cruzi replication inhibition; T. cruzi beta-gal in NIH3T3, luminescence, 90 h; inhibition, % (test concentration not listed); 1.4% of 300,000 active;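 active means mean inhibition across valid replicates above about 55%, limit read from the data; inconclusive means mean below that limit but half or more replicates reach it; inactive means mean below it, under half of replicates reach it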;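 further: signal also drops with host cell toxicity which is not excluded here; 0% = plate median of DMSO wells and 100% = zero luminescence signal; higher percent means less beta-gal luminescence so fewer parasites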
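Assay system: NIH/3T3 host cells with β-galactosidase reporter T. cruzi; input: 5,000 host fibroblasts per well; compound: single 50 nL compound addition per well in DMSO; timing: ≥90 h infection period, 3 h prior cell attachment; measured by: GalScreen β-gal luminescence, detergent lysis, 60 min; evaluation: percent inhibition of parasite-derived β-gal signal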
Redox H2O2 prof: compounds producing H2O2 with reducing agent – biochemical, NIH compound library profiling, artefact control for MLSCN library redox annotation, primary screen; DTT-dependent redox cycling H2O2, phenol red/HRP absorbance; 100% = 100 µM peroxide control, 0% = buffer; activation, % at 10 µM; 0.03% of 200,000 active;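 active means activation of at least 50% relative to the plate's high and low controls in the primary single-dose screen; inactive means activation below 50%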;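 further: compound incubated with DTT at 0.8 mM final as the reducing agent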
MPTP block: permeability transition pore inhibition. inhibition, % at 10 µM. 1.4% of 360,000 active. AID 602449. isolated mouse mitochondria, Ca2+ swelling absorbance, 30 min;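 active means inhibition of 50% or more, scaled per plate between neutral and stimulator controls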;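 further: 0% = DMSO wells given calcium and 100% = 1 mM EGTA wells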
* = called active by the depositor; ? = inconclusive; . = not tested or not shown.

SMILES	Lipid droplet	L major viab	T cruzi inh	Redox H2O2 prof	MPTP block
COc1ccc(NS(=O)(=O)c2cc(NC(=O)c3cnccn3)ccc2OC)cc1Br	-12	95*	-3	-2	-1
COc1ccc(NC(=O)C2CCN(S(=O)(=O)c3ccc(N4CCCC4=O)cc3)CC2)cc1OC	10	.	-3	.	1
O=C(NC(N1CCOCC1)C(Cl)(Cl)Cl)c1cc([N+](=O)[O-])cc([N+](=O)[O-])c1 (centres undefined)	-7	91*	94*	-1	-2
COc1cc(CNCc2ccccn2)ccc1OCc1c(Cl)cccc1Cl	.	100*	14	-5	1
Cn1c(N)c(C(=O)COC(=O)C2(c3ccccc3F)CCCC2)c(=O)n(C)c1=O	.	79*	19	-1	2
CSc1nc2ccccc2n1CC(=O)Nc1ccccc1	.	0	-4	0	-3
O=S1(=O)CC(N2CCC(Cc3ccccc3)CC2)CN1CCc1ccccc1 (centres undefined)	.	.	.	.	-1
CCCCCC(=O)N1C[C@H](O)[C@@H](n2cc(COC(=O)c3ccccc3)nn2)C[C@@H]1c1ccc(Cl)cc1	.	.	.	.	0
CCCN(CCC)CCCNc1ccc2nnc(-c3ccc(F)cc3)n2n1	16	59*	19	-1	0
COc1ccc(N2C(=O)C(Cl)=C(Nc3ccccc3OC)C2=O)cc1	10	-6	-7	1	2
N#CCC(=O)N/N=C/c1cc([N+](=O)[O-])ccc1N1CCCC1	-2	16	-4	0	-3
Cc1oc(-c2cccs2)nc1CN1CCN(CCC(C)C)C(CCO)C1 (centres undefined)	14	84*	12	0	1
O=C(NNc1ccc(C2CCCCC2)cc1)C(O)(c1ccccc1)c1cccs1 (centres undefined)	.	99*	33	1	1
COCCN1CC(=O)N(c2cccc(C)c2C)C(c2ccc(Cl)cc2)C1=O (centres undefined)	.	0	12	2	1
C/C(=N\NC(=O)c1nn(C)cc1Br)c1cccc(NC(=O)c2ccncc2)c1	-4	63*	13	0	-1
CCOC(=O)c1sc(NC(=O)CN2C(=O)NC3(CC(C)CC(C)(C)C3)C2=O)cc1C (centres undefined)	.	.	59*	.	-2
CCn1c(NCc2ccccc2NS(=O)(=O)c2ccc(C)cc2)nc2ccccc21	-6	72*	17	0	35
COc1cccc(CNC(=O)C(c2ccc(Cl)cc2)C(C)C)c1 (centres undefined)	-6	57*	13	0	1
CC(C)C1C(C#N)=C(N)Oc2n[nH]c(-c3ccccc3)c21 (centres undefined)	-5	10	-22	4	-1
C/C(O)=c1/cnc2nc3ccccc3n2c1=O	-8	-8	-11	-1	0
Cc1ccc(N=N/C(=C\O)C(=O)c2ccncc2)cc1	13	-5	-2	0	-2
CC(=O)c1ccccc1NS(C)(=O)=O	-6	-12	-5	-2	6
COC(=O)NCC(C)OC(=O)Nc1cccc(Cl)c1 (centres undefined)	.	0	3	4	-1
Cc1nc2ccccn2c1-c1csc(NCc2ccco2)n1	-3	10	16	0	3
NC(=O)c1ccc(NC(=O)c2ccc(COc3ccccc3Br)cc2)cc1	.	.	.	.	0
SMILES	Lipid droplet	L major viab	T cruzi inh	Redox H2O2 prof	MPTP block
Cc1ccc(NC(=O)C2CCN(S(=O)(=O)c3c(C)nn(C)c3C)CC2)c(Cl)c1	-18	.	-2	.	-2
COc1ccc(Cn2c(/C=C/c3ccccc3)nc3ccccc32)cc1	.	37	35	1	5
Cc1ccc(Nc2nnc(SCn3nnc4ccccc4c3=O)s2)cc1	-18	69*	27	0	0
C=CCSc1nsc(N)n1	.	-1	-10	1	0
Cc1ccc(-c2[nH]nc3c2C(c2cccnc2)C(C#N)=C(N)O3)cc1 (centres undefined)	20	71*	-5	0	-1
COc1ccccc1OCC(=O)NNC(=O)Nc1ccc(Cl)cc1	0	-6	-24	0	0
O=C(/C=C/c1ccc([N+](=O)[O-])s1)N1CCN(c2ccccc2)CC1	-27	.	59*	.	4
C[C@@H](NC(=O)c1nc[nH]c1C(=O)NCc1ccccc1)c1ccccc1	.	.	.	.	0
C1=CCC(CN2CCNCC2)CC1 (centres undefined)	33	-4	-1	0	1
N#Cc1ccc(CSC2=NCCN2)cc1	8	10	21	0	-3
NS(=O)(=O)c1ccc(NC(=S)NCC2CCCO2)cc1 (centres undefined)	-14	55*	-4	0	0
N=C(SC1CC(=O)N(c2ccc(F)cc2)C1=O)N1N=C(c2ccccc2)CC1c1ccccc1 (centres undefined)	-11	16	6	1	0
CCOC(=O)c1ccc(Nc2sc(C(=O)c3cccc([N+](=O)[O-])c3)c(N)c2C#N)cc1	-8	.	0	.	4
CCOC(=O)c1[nH]ncc1CN1CCCC(C(=O)c2cccc(OC(C)C)c2)C1 (centres undefined)	-9	3	27	-2	0
CSc1cccc(NC(=S)N(Cc2ccc(C)cc2)Cc2ccccn2)c1	6	97*	55*	0	2
CCc1ccc(-n2c(SCc3c(C)noc3C)nnc2-c2ccncc2)cc1	-5	72*	52	0	0
CC(=O)NC(CCCN1C(=O)c2ccccc2C1=O)c1nnn(C)n1 (centres undefined)	11	-8	16	0	-2
COc1ccc(CN(C)CC(=O)c2c(N)n(Cc3ccccc3)c(=O)n(C)c2=O)c(OC)c1	-7	12	59*	2	-1
COc1ccccc1CNc1nc(NCc2ccc(C(C)C)cc2)c2sccc2n1	.	.	.	.	49
O=C(Nc1ccccc1-c1ccccc1)c1ccc(Cl)c([N+](=O)[O-])c1	-2	14	-3	0	4
COc1ccc(CN(C(=O)/C=C/C(=O)c2ccc(OC)cc2O)C(C(=O)NC2CCCCC2)c2ccncc2)cc1 (centres undefined)	-3	78*	8	-1	1
COc1cc(/C=N/NC(=O)c2ccc(N(C)S(=O)(=O)c3ccccc3)cc2)cc(OC)c1OC	4	100*	0	0	2
